Screening results deposited in PubChem by several laboratories.
PolyA inhibitor: polyadenylation inhibitors in yeast reporter cells, primary screen, luminescence, S. cerevisiae; S. cerevisiae SKY197-pL101 polyadenylation reporter, beta-gal luminescence; efflux-impaired pdr1/pdr3 knockout yeast; score 100 = 6 SD above DMSO; activity score, % at 12 µM; 300,000 compounds, 0.02% hits;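 active means lowest replicate activity score at least 50, where 100 means six control SD above control mean; inconclusive means lowest score under 50 but half or more replicates reach 50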;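 further: yeast exposed to compound for 9 h at 30 °C; higher score means more reporter readthrough which indicates perturbed polyadenylation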
T cruzi repl: inhibitors of intracellular T. cruzi growth, primary screen, luminescence, NIH3T3 host cells | T. cruzi beta-gal in NIH3T3, 90 h | inhibition, % (concentration not given with the values) | 300,000 compounds, 1.4% hits;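 active means mean inhibition across valid replicates above about 55%, limit read from the data; inconclusive means mean below that limit but half or more replicates reach it; inactive means mean below it, under half of replicates reach it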;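 further: signal also drops with host cell toxicity which is not excluded here; 0% = plate median of DMSO wells and 100% = zero luminescence signal; higher percent means less beta-gal luminescence so fewer parasites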
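Test system: β-gal T. cruzi (Tulahuen C4) inside NIH/3T3 cells / Quantity: 5,000 cells/well / Measured by: luminescence from GalScreen with 0.05% NP40, read after 60 min / Medium: DMEM plus 2% FBS / Measure: parasite load inhibition, % / Reagent: Tulahuen C4 trypomastigotes, 5000/well / Schedule: co-culture of at least 90 h after 3 h attachment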
CHT inh: inhibitors of human choline transporter CHT | High affinity choline transporter 1 (Homo sapiens), Q9GZV3 | CHT-expressing cells, membrane potential dye, choline response; stronger effect = lower value | B-score at 10 µM | 310,000 compounds, 0.86% hits | AID 488975, 2010;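 active means B-score over 3 SD under the library average, and starting fluorescence ratio not unusually high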;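 further: choline stimulus applied at its EC90 after an EC20 pre-addition; B-score computed on integrated fluorescence ratio after choline addition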
Target sequence (Q9GZV3 whole entry, looked up): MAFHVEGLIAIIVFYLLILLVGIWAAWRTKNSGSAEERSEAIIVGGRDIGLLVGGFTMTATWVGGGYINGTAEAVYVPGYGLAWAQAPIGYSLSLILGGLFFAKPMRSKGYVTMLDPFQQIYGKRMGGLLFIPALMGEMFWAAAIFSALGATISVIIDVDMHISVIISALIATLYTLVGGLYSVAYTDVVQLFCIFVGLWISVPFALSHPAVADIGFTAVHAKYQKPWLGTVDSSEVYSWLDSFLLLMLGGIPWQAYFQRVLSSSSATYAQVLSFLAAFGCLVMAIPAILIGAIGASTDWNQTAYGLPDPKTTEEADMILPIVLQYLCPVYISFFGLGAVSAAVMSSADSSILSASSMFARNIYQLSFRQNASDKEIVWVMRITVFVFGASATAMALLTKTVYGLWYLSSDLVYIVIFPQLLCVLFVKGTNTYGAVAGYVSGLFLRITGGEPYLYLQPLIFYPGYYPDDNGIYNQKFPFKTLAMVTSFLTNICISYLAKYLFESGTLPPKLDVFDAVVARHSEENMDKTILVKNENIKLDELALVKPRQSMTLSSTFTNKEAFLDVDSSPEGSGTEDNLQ
CHT allo act: CHT positive allosteric modulators, primary screen, cell-based, membrane potential dye, choline EC20 | CHT-expressing cells; stronger effect = higher value; LV-AA mutant CHT in HEK293 cells | B-score at 10 µM | 310,000 compounds, 0.49% hits;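 active means initial fluorescence not abnormally high and integrated response B-score, plate-corrected, over 3 SD above library mean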
Starred values were filed as active, the others as inactive; i = inactive; ? = inconclusive; . = not tested or not shown; ! = not confirmed by another sample. Only some compounds are listed: those with a hit (about 2.6% of all), similar ones and a draw of the others.

SMILES | PolyA inhibitor | T cruzi repl | CHT inh | CHT allo act
COc1cc(C(=O)NCC(c2cccnc2)N2CCN(c3ccc(F)cc3)CC2)cc(OC)c1OC (stereo not given) | . | 71* | i | i
CCSc1nc(N)c2c3c(sc2n1)CN(C)CC3 | 1 | -1 | i | 6.3*
Cc1cc(C)c2nc(N(CCCN(C)C)C(=O)c3ccc(S(=O)(=O)N4CC(C)OC(C)C4)cc3)sc2c1 (stereo not given) | 2 | 59* | i | i
Cc1ccc(C(C)(C)C)c(OCCOCCN2CCCC2)c1 | -5 | 16 | i | i
Cc1ccc2c(C)c(C(=O)N3CCCC(C(N)=O)C3)oc2c1C (stereo not given) | 1 | 20 | . | .
CCN(C(=O)c1cc2c(=O)[nH]c3ccc(C)cc3c2s1)c1cccc(C)c1 | -5 | 56* | i | i
CCOc1ccc(N(CC(=O)NCc2ccc(F)cc2)C(=O)c2snc(C(N)=O)c2N)cc1 | 8 | -13 | i | i
CCN1CCN(CCCOc2ccc(Cl)cc2Br)CC1 | 15 | 57* | i | i
CCN(CC)S(=O)(=O)c1ccc(N2CCN(C)CC2)c(NC(=O)COc2ccc(F)cc2Cl)c1 | 7 | 59* | i | i
COc1cc(CNCCc2ccc(F)cc2)ccc1OCc1ccc(Cl)nc1 | -13 | 40 | -5.9* | i
CCCCN(CC)C(=O)Cn1ncc2c3ccccc3n(CCC)c2c1=O | -5 | -1 | i | i
COc1cccc(CN(C)CC2CCCN(CCc3ccccc3C)C2)c1 (stereo not given) | -10 | 55* | i | i
Cc1nnc(NC(=O)c2ccc(S(=O)(=O)N3CCc4ccccc4C3)cc2)o1 | 4 | -6 | i | i
COc1ccccc1C(=O)NNC(=S)NC(=O)c1cc(OC)c(OC)c(OC)c1 | -9 | 60* | i | i
Cc1c(Cc2ccccc2)c(NCCN(C)C)n2c(nc3ccccc32)c1C#N | -112 | 56* | i | i
Cc1nc(N/N=C/c2ccc(O)cc2O)cc(N2CCOCC2)n1 | 3 | 13 | i | i
Cn1c(-c2c(N)n(C3CCCC3)c3nc4ccccc4nc23)nc2ccccc21 | -11 | 73* | i | i
CCCc1c(C)nc(N2CCN(c3ccccc3F)CC2)[nH]c1=O | 5 | 2 | i | i
CCOC(CCNC(=O)c1cn(CC(C)C)c(=O)c2c1c1ccccc1n2C)OCC | -12 | 9 | i | i
CCN(CC)CCNC(=O)c1ccc2c(=O)n(C3CCCC3)c(=S)[nH]c2c1 | 15 | -2 | -15* | i
CCCCn1c(N)c(N(CC(C)C)C(=O)CC2OC(=O)c3ccccc32)c(=O)[nH]c1=O (stereo not given) | -12 | -6 | i | i
Cc1ccc(NC(=S)NCc2cccs2)cc1 | 12 | -28 | i | i
Cc1cc2occ(CC(=O)N(C)CC(=O)Nc3ccccc3Cl)c2cc1C | -8 | -1 | i | i
Cc1cc(C(=O)Nc2cccc3ncccc23)no1 | 8 | -10 | i | i
COCC1CCN(Cc2nc(-c3cccs3)no2)C1 (stereo not given) | -6 | 4 | i | i
SMILES | PolyA inhibitor | T cruzi repl | CHT inh | CHT allo act
COc1cccc2sc(=NC(=O)CS(=O)(=O)c3ccc(F)cc3)n(C)c12 | -7 | 55* | i | i
CC1CCN(Cc2c(C(=O)N/N=C/c3cc(Br)ccc3O)nnn2-c2nonc2N)CC1 | -9 | 59* | i | i
COc1ccc(Nc2nnc(-c3ccc(O)cc3)c3ccccc23)cc1 | 3 | 57* | i | i
O=C(N/N=C/c1ccc([N+](=O)[O-])o1)c1ccc2c(c1)OCO2 | 11 | 69* | i | i
CCn1c(SCC(=O)N(C)CC(=O)Nc2cccc(OC)c2)nnc1-c1ccco1 | 13 | -8 | i | i
O=C1OC(c2ccc(F)cc2)=C/C1=C\c1ccc([N+](=O)[O-])o1 | -61 | 66* | i | i
CC(C)c1csc(CN2CCC(CO)(Cc3cccc(F)c3)CC2)n1 | -1 | 68* | i | i
C#CCOCCOCCOCCNc1nc(N2CCN(C(=O)CCCCCCCCCCNC(=O)[C@H](CCCCN)n3cc(C[C@@H](C)CC)nn3)CC2)nc(N2CCN(C(=O)CCCCCCCCCCNC(=O)[C@H](CCCCN)n3cc(C[C@@H](C)CC)nn3)CC2)n1 | 1 | 55* | i | i
C/C(=N\Nc1nc2ccccc2[nH]1)c1ccc2c(c1)OCCO2 | -12 | 57* | i | i
O=C(CSC(=S)N1CCCC1)Nc1ncc(Cl)cc1Cl | 11 | 2 | i | i
Cc1cc(C)c2c(N)c(C(=O)c3ccc(Cl)cc3)sc2n1 | -10 | 45 | i | i
Cc1c(CN2CCC(CO)(Cc3cccc(C(F)(F)F)c3)CC2)c2ccccc2n1C | 12 | 56* | i | i
COc1c(Cl)cc(Cl)cc1C(=O)Nc1ccc(CN2CCCCC2)cc1 | -27 | 56* | i | i
C=C[C@@]1(C)CC(=O)[C@]2(O)[C@@]3(C)[C@@H](O)CCC(C)(C)[C@@H]3[C@H](O)[C@H](OC(C)=O)[C@@]2(C)O1 | 17 | -22 | -6.4* | i
O=C(Nc1cc(Cl)ccc1Cl)Nn1cnnc1 | -2 | -10 | i | i
Cc1cc(C)c(C)c(C(=O)CSc2nnc(-c3ccc4[nH]c(C)c(C)c4c3)o2)c1C | 9 | 55* | i | i
O=C(c1cc(COc2cccc3cnccc23)on1)N1CCC(c2ccccc2Cl)C1 (stereo not given) | -14 | 63* | i | i
CC(C)/C=C/C(=O)N1CCCC(N2CCN(c3ccccc3F)CC2)C1 (stereo not given) | -35 | 15 | i | i
CCOc1ccc(NC(=O)C2CC(=O)N(c3ccccc3F)C2)cc1 (stereo not given) | 0 | 8 | i | i
Cc1ccccc1NC(=S)NCC1CCN(C(C)c2ccccc2)C1 (stereo not given) | ? | 58* | i | i
COc1ccc(C=C2C=C(C(C)(C)C)C(=O)C(C(C)(C)C)=C2)cc1OC | 5 | 75* | i | i
CCn1c(O)c(C2=c3ccccc3=NC2=O)c2cc(Br)ccc21 | -66 | 61* | i | i
O=S(Cc1ccccc1)CC(O)(c1ccc(Cl)cc1)c1ccc(Cl)cc1 (stereo not given) | -17 | 22 | i | i
S=C(NCCc1ccccc1)Nc1cccc2cnccc12 | 2 | -8 | i | i
O=C(Cn1c(C(=O)N2CCN(C3CCCCC3)CC2)cc2sccc21)c1ccccc1 | -15 | 76* | i | i
CC1=C(C#N)C(c2cccnc2)C2=C(CC(c3ccc(Cl)cc3)CC2=O)N1 (stereo not given) | 13 | 60* | i | i
C=CCSc1nc(N)c2c3c(sc2n1)CN(C)CC3 | 27 | 11 | i | i
